Sampled rows, rich in hits. Any-hit rate of the full collection: about 2.8%.
E-sel inducer = E-selectin induction on HUVECs. 0.37% of 260,000 active. AID 686992. HUVEC E-selectin immunofluorescence imaging; normalized: neutral wells 0, TNF-alpha wells 100. activation, % at 7.58 µM. P16581;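 active means mean E-selectin-positive cell signal at least 10% of the positive control, reached in at least 60% of replicates, without over 20% cell loss; inconclusive means no rule given, readout overlaps actives, possibly toxicity-flagged; inactive means the rest, including those meeting only one limit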
Target sequence (P16581 whole entry, looked up): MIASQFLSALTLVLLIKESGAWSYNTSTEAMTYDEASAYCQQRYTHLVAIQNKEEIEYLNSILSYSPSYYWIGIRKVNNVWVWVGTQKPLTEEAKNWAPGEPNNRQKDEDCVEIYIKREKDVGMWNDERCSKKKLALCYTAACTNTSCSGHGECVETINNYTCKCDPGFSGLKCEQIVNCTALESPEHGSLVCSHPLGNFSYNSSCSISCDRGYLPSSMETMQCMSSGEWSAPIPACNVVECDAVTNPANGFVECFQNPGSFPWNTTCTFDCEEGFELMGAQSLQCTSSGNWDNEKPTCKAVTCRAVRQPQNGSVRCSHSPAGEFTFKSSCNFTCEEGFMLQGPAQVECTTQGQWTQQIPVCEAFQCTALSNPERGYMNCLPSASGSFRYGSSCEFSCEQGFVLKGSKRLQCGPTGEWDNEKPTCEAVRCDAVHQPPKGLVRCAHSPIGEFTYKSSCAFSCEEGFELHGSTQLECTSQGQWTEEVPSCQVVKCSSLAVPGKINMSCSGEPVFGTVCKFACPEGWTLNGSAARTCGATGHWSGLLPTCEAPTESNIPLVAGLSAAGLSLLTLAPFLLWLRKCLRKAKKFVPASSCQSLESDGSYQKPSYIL
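System: HUVEC, human umbilical vein endothelial cells; quantity: 3,000 cells/well; buffer or medium: EGM-2 medium, gelatin-coated wells; dosing: single-point compound dose; detection: immunofluorescence imaging; evaluation: % PE-positive cells; benchmarks: TNF-alpha, DMSO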
DENV2 CPE rescue = protects cells from dengue virus 2 cytopathic effect | CPE inhibition, % at 9.99 µM | 1.7% of 350,000 active | DENV2-infected cells, cytopathic effect rescue, plate reader; in the data active means CPE inhibition above about 20%, passing the limit was not always enough; inconclusive means no clear call, values can overlap the other calls; tested in BHK-21 cells;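 further: 0% = median of neutral control wells and 100% = median of positive control wells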
SIRT5 inh = blocks human SIRT5 desuccinylation of peptide; 1.1% of 330,000 active; AID 652115; Purified SirT5, succinyl-peptide AMC, trypsin-coupled fluorescence; inhibition, % at 15 µM; Q9NXA8; in the data active means inhibition above about 15%; inconclusive means no clear call, values can overlap the other calls
* = called active by the depositor; ? = inconclusive; . = no result given.

SMILES	E-sel inducer	DENV2 CPE rescue	SIRT5 inh
C[C@@H]1CN([C@@H](C)CO)S(=O)(=O)c2ccc(-c3ccc(F)cc3)cc2O[C@@H]1CN(C)C(=O)Nc1ccccc1F	0.2	.	-1.7
O=C(c1cccnc1)N1CC2(C1)[C@@H](c1ccccc1)[C@@H](CO)N2C(=O)CC1CC1	0.2	30.1*	-1.5
O=S(=O)(c1cccc(F)c1)N1CC[C@H]2[C@H](CO)Nc3ccc(-c4cccc(F)c4)cc3[C@H]21	-0.7	18.7	.
Cc1ccc(S(=O)(=O)N(C)C[C@H]2OCCCC[C@@H](C)Oc3ccc(NC(=O)Nc4cccc5ccccc45)cc3C(=O)N([C@@H](C)CO)C[C@@H]2C)cc1	0.3	-1.2	4.3
C[C@@H]1CN([C@@H](C)CO)C(=O)c2cc(C#Cc3cccnc3)cnc2O[C@H]1CN(C)C(=O)CC1CC1	-0.1	6.0	3.8
CN(C)C(=O)[C@@H]1[C@@H](CO)[C@@H]2Cn3c(ccc(C4=CCCCC4)c3=O)[C@H]1N2C	1.1	-1.8	-22.2
C[C@@H]1CN([C@H](C)CO)C(=O)c2cc(-c3ccc(F)cc3)cnc2O[C@H]1CN(C)C(=O)Cc1ccccn1	-2.4	5.4	23.0*
COc1ccc(C#Cc2ccc3c(c2)[C@]2(C(=O)N3)[C@H](c3ccc(OCCO)cc3)N3[C@H](c4ccccc4)[C@H](c4ccccc4)OC(=O)[C@H]3[C@@H]2C(=O)N2CCc3cc(OC)c(OC)cc3C2)cc1	.	5.5	15.3*
C[C@@H]1CN([C@@H](C)CO)C(=O)c2cccc(NC(=O)NC3CCCCC3)c2O[C@@H]1CN(C)S(C)(=O)=O	.	?	-6.1
COc1cccc(OCCCN2CCC(C(O)(c3ccccc3)c3ccccc3)CC2)c1	0.1	-5.3	.
CN1C(=O)N[C@@H]2c3ccccc3O[C@@]1(C)[C@@H]2COC(=O)c1ccccc1	.	-1.3	-2.5
COC(=O)[C@]1(Cc2ccccc2)N=C(c2ccc(OCCCO)cc2)O[C@@H]1c1ccccc1N=[N+]=[N-]	.	11.4	10.1
Oc1ccc(-c2nccc(-c3ccc(Cl)cc3Cl)n2)cc1	.	2.5	18.1*
C[C@H]1CN([C@@H](C)CO)C(=O)c2cc(NC(=O)Cn3cnnn3)ccc2O[C@@H]1CN(C)Cc1ccccc1	-0.3	3.6	0.1
C[C@@H]1CCCCO[C@H](CN(C)Cc2ccccc2)[C@H](C)CN([C@@H](C)CO)C(=O)c2cc(NC(=O)c3ccccc3)ccc2O1	.	26.8*	.
C[C@H]1CN([C@@H](C)CO)C(=O)c2cccc(NC(=O)Nc3ccc4c(c3)OCO4)c2O[C@@H]1CN(C)Cc1ccc(Oc2ccccc2)cc1	0.0	3.2	4.9
CC(=O)C1=C(C)NC(SCC(N)=O)=C(C#N)C1c1sccc1C (stereo not drawn)	.	-2.2	-4.8
C[C@@H]1CCCCO[C@@H](CN(C)Cc2ccc(C(F)(F)F)cc2)[C@H](C)CN([C@@H](C)CO)C(=O)c2cc(NS(=O)(=O)c3ccc(Cl)cc3)ccc2O1	-0.2	-1.5	17.8*
CNC[C@H]1Oc2c(NC(=O)Nc3ccc(C(F)(F)F)cc3)cccc2C(=O)N([C@@H](C)CO)C[C@H]1C	.	-5.6	7.7
COc1ccccc1CSc1nc2c(c(=O)n(C)c(=O)n2C)n1C	48.4*	-6.0	-3.6
CC(=O)c1ccc(N2CCN(c3ccnc4cc(Cl)ccc34)CC2)cc1	40.1*	8.8	0.2
CO[C@@H](CN(C)C(=O)c1ccccc1F)[C@@H](C)CN([C@@H](C)CO)S(=O)(=O)c1ccccc1	-0.2	2.6	0.0
O=C(N[C@@H](Cc1ccccc1)c1nc2ccccc2[nH]1)c1ccc([N+](=O)[O-])cc1	.	-2.2	0.2
C[C@H](CO)N1C[C@H](C)[C@@H](CN(C)Cc2ccc(Oc3ccccc3)cc2)Oc2c(NC(=O)c3ccc(-c4nccs4)cc3)cccc2C1=O	0.5	-0.5	15.9*
S=c1nccc(-c2cccs2)[nH]1	7.0	2.3	15.2*
OCC[C@@H]1C[C@H](O)[C@@H](O)[C@@]2(CCc3ccccc3CO2)O1	-0.2	6.8	.
COc1ccc(NC(=O)N(C)C[C@@H]2Oc3ccc(NS(=O)(=O)c4c(C)noc4C)cc3C(=O)N([C@@H](C)CO)C[C@H]2C)cc1	7.1	7.0	0.3
Cc1noc(C)c1CSCC(=O)Nc1cc(C(F)(F)F)ccc1N1CCOCC1	40.7*	2.8	-1.3
COc1ccc(C2CC(c3ccc(C)o3)=NN2C(C)=O)cc1 (stereo not drawn)	.	34.2*	0.3
CC(C)CC#Cc1ccc2c(c1)O[C@@H](CN(C)Cc1ccccn1)[C@H](C)CN([C@@H](C)CO)S2(=O)=O	0.0	2.9	7.6

Source: PubChem BioAssay (Broad Institute)
